Source: PubChem BioAssay
Most compounds without a hit are left out; they make up all but 4% or so of the library.
OX1R antag-1 = OX1R (human) antagonism. O43613. OX1R-expressing cells, FRET antagonist read-out. inhibition, % at 6.6 µM. 330,000 tested, 1.8% active. AID 485270; in the data active = inhibition mostly above about 38%, no sharp cut-off; inactive = mostly below about 40%;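 note: 0% = agonist challenge alone and 100% = reference antagonist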
TAAR1 antag = antagonists of human TAAR1; CHO RD-HGA16 TAAR1, Fluo-8 calcium fluorescence, antagonist; inhibition, % at 3 µM; AID 624466; Q96RJ0; 360,000 tested, 1.5% active;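 active = inhibition above a per-plate cutoff, the mean inhibition of test compounds on that plate plus 3 SD, cut at about 49% in these data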;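 note: 0% = DMSO plus EC80 beta-PEA response and 100% = DMSO alone without agonist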
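Test system: RD-HGA16 CHO cells with stable hTAAR1 and Gα16 / Probe or stimulus: EC80 β-phenethylamine stimulus / Times: seeding 17-24 h prior, 75-min 37 °C, 30-min RT dye loading / Detection: Fluo-8 calcium-sensitive fluorescence / Read-out basis: % inhibition scaled between DMSO and EC80 PEA controls / Repeats: singlicate, one well per test compound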
TAAR1 ag = agonists of human TAAR1. Q96RJ0. CHO RD-HGA16 TAAR1, Fluo-8 calcium fluorescence; vehicle wells 0%, saturating PEA agonist 100%. activation, % at 3 µM. 360,000 tested, 0.99% active. AID 624467;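 active = activation above the mean activation of all test compounds in the run plus 3 SD, cut at about 38% in these data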
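Assay system – CHO-derived RD-HGA16 cells with stable Gα16 and human TAAR1 · Compound dosing – one-point dosing at 3 µM (nominal) · Incubation – 17-24 h seeding, 75 min 37 °C dye, 30 min RT · Measured by – kinetic Fluo-8 calcium fluorescence · Control set – DMSO vehicle as 0%, PEA at EC100 as 100% · Repeats – single well for each compound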
CHO parental Ca = counter-screen for OX1R antagonists: effect in parental CHO cells. AID 463079. 330,000 tested, 0.63% active. parental CHO-K1, ATP-induced calcium, Fluo-8 fluorescence. inhibition, % at 5.6 µM;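 active = inhibition above that plate's mean sample inhibition plus 3 SD, cut at about 26% in these data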;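 note: 0% = ATP-challenged DMSO wells and 100% = DMSO wells without ATP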
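Measured by: calcium-sensitive Fluo-8 fluorescence / Test system: CHO parental line / Controls: ATP-challenged DMSO wells low, unchallenged DMSO wells high / Measure: % inhibition / Compound: single nominal dose of 5.6 µM per compound / Replicates: single well per compound, no replicates / Reagent: ATP as calcium-mobilizing challenge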
NTR1 agonist = agonists of human neurotensin receptor NTR1; P30989; NTR1-U2OS beta-arrestin-GFP spot imaging, agonist mode; activation, % at 20 µM; 330,000 tested, 0.17% active; AID 493036;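 active = activation at or above 40% of the spot to cytoplasm intensity ratio, with at least 20 cells analyzed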;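 note: 0% = DMSO without peptide and 100% = 100 nM NTR1 peptide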
Target sequence (P30989 whole entry, looked up): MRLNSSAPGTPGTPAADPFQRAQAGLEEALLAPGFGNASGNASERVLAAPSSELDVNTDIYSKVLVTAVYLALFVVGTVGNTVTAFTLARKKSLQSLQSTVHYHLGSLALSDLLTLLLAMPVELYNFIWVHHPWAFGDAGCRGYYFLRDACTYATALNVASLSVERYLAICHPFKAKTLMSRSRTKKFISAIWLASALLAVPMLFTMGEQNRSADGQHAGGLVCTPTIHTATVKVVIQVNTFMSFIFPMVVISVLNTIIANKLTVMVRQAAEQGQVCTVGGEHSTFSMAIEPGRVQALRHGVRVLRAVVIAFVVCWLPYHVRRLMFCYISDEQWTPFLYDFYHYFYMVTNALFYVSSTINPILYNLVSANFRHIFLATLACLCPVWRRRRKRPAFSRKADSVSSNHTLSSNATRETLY
OX1R antag-2 = antagonists of human orexin 1 receptor. inhibition, % at 5 µM. 330,000 tested, 0.43% active. O43613. CHO/OX1R cells, Fluo-8 calcium fluorescence, orexin A;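 active = inhibition above its plate's threshold, mean inhibition of all tested compounds on the plate plus 3 SD, cut at about 37% in these data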;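 note: 0% = orexin A challenge wells and 100% = SB-334867-A antagonist wells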
Starred values were filed as active, the others as inactive; x = not tested or not shown.

SMILES	OX1R antag-1	TAAR1 antag	TAAR1 ag	CHO parental Ca	NTR1 agonist	OX1R antag-2
NS(=O)(=O)c1ccc(-c2ccc(/C=N/Nc3ccc(C(=O)O)cc3)o2)cc1	23	-3	3	1	0	-19
O=C(C1=C[C@H](c2csc3ccccc23)C[C@H](OCCCCO)O1)N1CCN(Cc2ccc3c(c2)OCO3)CC1	12	60*	24	-13	0	-23
COc1cccc(CNc2ccccn2)c1O	8	-11	7	-11	0	-12
O=C(Nc1ccc(N2CCN(c3ncccc3C(F)(F)F)CC2)nc1)c1cccs1	22	75*	22	17	34	8
COc1ccc(C2/C=C\CN(C(=O)Nc3ccc(C(F)(F)F)cc3)CC(=O)N2Cc2ccc(F)cc2)cc1 (stereo not given)	33	x	x	60*	15	9
CCOC(=O)C1CCCN(C(=O)COc2ccccc2O)C1 (stereo not given)	7	31	43*	-17	-6	-10
Clc1ccc(Cn2ncc3c(NCc4ccco4)ncnc32)c(Cl)c1	59	53*	12	2	17	18
CCNC(=S)N1CCN(c2nc(-c3ccc(F)cc3)cs2)CC1	21	44	3	65*	3	48*
CCCCn1c(N)c(N(CCC(C)C)C(=O)c2ccc([N+](=O)[O-])s2)c(=O)[nH]c1=O	37*	-2	4	-22	-1	-41
CCCCCC[n+]1ccccc1/C=C/c1ccc(N(C)C)cc1	x	70*	30	x	x	x
O=C1CCCN2N=C(SCC(=O)Nc3ccc(Cl)cc3)SC2=N1	20	-18	39*	3	0	-20
Cn1cnnc1SCC(=O)Nc1ccc2nc(SCc3cccc4ccccc34)sc2c1	35	17	42*	-35	6	-15
CCOC(=O)CSc1nc2c(c(-c3ccc(C)o3)c1C#N)CCCC2	15	42	8	33*	13	-32
CN(c1ccc(C(=O)NCCc2ccccc2)cc1)S(C)(=O)=O	8	-3	40*	-5	4	-7
Oc1c(C=Nc2ccccc2Cl)[nH]c2ccccc12	15	-6	1	-2	3	-10
N#Cc1c(-c2ccccc2)nc(-c2ccccc2)nc1N1CCOCC1	12	17	41*	-12	5	-19
Cc1cccc(/C=C/c2nc3ccccc3c(=O)[nH]2)c1	69*	2	1	-14	4	-18
CCc1c(C2(O)CCCCC2)[nH]c2cc(C(F)(F)F)ccc12	64*	x	x	-4	16	45*
CC1CCCCC1NC(=O)COC(=O)c1c2c(nc3ccccc13)/C(=C\c1ccco1)CC2 (stereo not given)	x	-4	1	x	x	x
O=C(CN1CCN(S(=O)(=O)c2ccc(Br)cc2)CC1)N/N=C/c1ccc(Br)s1	5	-13	3	-20	7	-17
O=C(NCC1CCCN1S(=O)(=O)c1cccs1)C(=O)Nc1ccccc1F (stereo not given)	x	-17	2	x	x	x
COCC1CCN(C(=O)c2cc(COc3cccc4cnccc34)on2)CC1	13	10	10	6	0	-18
CNc1cccc2c1C(=O)c1ccccc1C2=O	38	10	-2	-6	x	-11
Cc1nnc(N/N=C/c2c(Cl)cccc2Cl)n1N	61*	3	0	-5	1	-15
CC(=O)c1ccc(NC(=O)c2cc(CC(C)C)on2)cc1	2	-12	-1	36*	-1	-7
SMILES	OX1R antag-1	TAAR1 antag	TAAR1 ag	CHO parental Ca	NTR1 agonist	OX1R antag-2
C=C1CC(Cn2cc(Br)c(=O)[nH]c2=O)(c2ccc(-c3ccccc3)cc2)OC1=O (stereo not given)	x	68*	5	x	x	x
Cc1cc(/C=N\NC(=O)COc2cccc3cccnc23)c(C)n1-c1ccccc1	20	10	5	-20	2	-32
NS(=O)(=O)c1ccc(NNC(=O)c2ccc(Br)o2)c([N+](=O)[O-])c1	58*	-4	1	-4	1	10
Cn1cc(C(=O)N/N=C/c2ccc3c(c2)OCO3)c2ccccc21	43*	9	10	-5	1	11
CCCCCCCCCCOC(=O)Cn1c(COc2ccc(Cl)cc2)[n+](C)c2ccccc21	7	32	47*	33*	29	21
CCN1CCN(CCCNC(=O)c2ccccc2NC(=O)C2=C(C)OCCS2)CC1	38	-1	-1	5	0	-6
CC(c1ccccc1)N1C(=O)c2ccc(C(=O)Nc3ccccc3C(=O)O)cc2C1=O (stereo not given)	70*	-30	0	-2	0	-13
O=[N+]([O-])c1cccnc1N1CCOCC1	10	10	5	0	0	6
COc1cc(OC)cc(C(=O)NCC2CCN(C(=O)C(=O)c3cccs3)CC2)c1	x	0	0	x	x	x
CC(=O)n1cc([C@H]2C=C(C(=O)N3CCN(Cc4ccc5c(c4)OCO5)CC3)O[C@@H](OCc3ccc(CO)cc3)C2)c2ccccc21	32	67*	16	-11	1	1
COc1c(OC)c(O)c2c(=O)c(O)c(-c3ccccc3)oc2c1OC	57*	0	7	-30	5	8
CCOC(=O)CSc1nnc(CNc2ccc(Cl)cc2)n1Cc1ccccc1	43	8	2	0	-1	-13
CCN(CC)c1ccc(NC(=O)Nc2ccccc2)cc1	8	50*	25	-7	-2	-9
CC1CN(C(=O)CCC(=O)NCCCN2CCN(Cc3ccccc3)CC2)c2cc(Cl)ccc2O1 (stereo not given)	7	-20	2	-12	0	-17
C=CCCC1CN(Cc2ccc(OC)cc2)S(=O)(=O)c2c(cccc2N(C)S(=O)(=O)c2ccc(C)cc2)O1 (stereo not given)	x	-3	-1	x	x	x
O=C(C(=O)N1CCN(S(=O)(=O)c2ccc(C(F)(F)F)cc2)CC1)c1cccc(C(F)(F)F)c1	x	-10	-2	x	x	x
COc1ccc(-n2cc(-c3ccccc3)c3c(N4CC(C)OC(C)C4)ncnc32)cc1 (stereo not given)	-2	40	4	-35	14	-39
Cc1cccc(N=C2NC(=O)/C(=C/c3cccn3C)S2)c1	12	-12	2	-14	0	-14
C=CCN1C(=O)c2ccccc2Sc2ccc(C(=O)NCCC)cc21	-1	-6	8	-14	-1	-22
O=C(CCc1ccc(S(=O)(=O)N2CCOCC2)cc1)Nc1c(F)cccc1F	3	-5	4	-1	3	-2
COc1ccc(CN(C2CCCC2)S(=O)(=O)c2cc(Br)ccc2Br)c(OC)c1	x	-1	0	x	x	x
